Source: PubChem BioAssay (several laboratories)
FLuc inhib CS: Photinus pyralis luciferase inhibition counter-screen. ATPLite firefly luciferase biochemical luminescence, 10 min. P08659. actives 1.5% (n = 200,000). inhibition, % at 10 µM. AID 1006;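 active = inhibition above about 50% when tested at 10 µM, limit read from the data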
Wee1 stabilizer: human Wee1 degradation inhibition, primary screen. actives 1.2% (n = 220,000). reporter increase, % at 5 µM. HeLa Luc-Wee1K328M stability, luciferase luminescence; 100% = proteasome inhibitor MG132 effect. P30291. AID 1321;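 active = activation above the mean of all tested compounds plus 3 SD, set per screening run, cut at about 8.8% in these data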;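 note: cells exposed to compound for 20 h before luminescence read; 0% = DMSO alone and 100% = MG132 at 30 µM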
Target sequence (P30291 whole entry K328M): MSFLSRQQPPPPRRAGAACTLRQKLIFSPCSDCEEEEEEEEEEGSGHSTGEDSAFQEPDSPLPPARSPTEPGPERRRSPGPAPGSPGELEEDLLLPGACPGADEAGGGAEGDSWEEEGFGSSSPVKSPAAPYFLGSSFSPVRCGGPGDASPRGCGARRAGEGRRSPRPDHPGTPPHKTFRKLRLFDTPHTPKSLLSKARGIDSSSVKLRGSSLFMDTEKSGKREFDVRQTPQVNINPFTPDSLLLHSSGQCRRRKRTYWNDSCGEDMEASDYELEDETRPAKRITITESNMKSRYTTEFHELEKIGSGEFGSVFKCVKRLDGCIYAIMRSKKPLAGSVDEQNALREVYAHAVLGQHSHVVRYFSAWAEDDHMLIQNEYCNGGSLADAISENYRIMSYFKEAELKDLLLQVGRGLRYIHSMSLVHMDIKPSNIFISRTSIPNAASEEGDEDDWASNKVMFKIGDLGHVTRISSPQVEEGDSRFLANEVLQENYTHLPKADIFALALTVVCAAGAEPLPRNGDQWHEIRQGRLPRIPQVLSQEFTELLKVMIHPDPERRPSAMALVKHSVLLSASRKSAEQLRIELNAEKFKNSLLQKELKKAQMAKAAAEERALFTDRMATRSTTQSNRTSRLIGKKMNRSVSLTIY
FLuc act counter: affects firefly luciferase, flagging false hits in luciferase stimulation screens; P08659; ATPlite luciferase biochemical, luminescence, 10 min; 0 = ATP-free wells, 1 = DMSO control; activation factor at 10 µM; 200,000 tested, under 10 active; AID 1027;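 active = luciferase activation factor, scaled between plate controls, of at least 2 with compound at 10 µM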
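Assay system – cell-free luciferase reagent · Medium – PBS-based ATP solution · Dosing – test compounds dosed from 2 mM stocks in 100% DMSO · Timing – 10 min, room temperature · Technique – light output (luminescence) · Measure – luminescence gain marking luciferase activators · Controls – No-ATP low control, compound-free enzyme-plus-ATP high control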
PPC-1+TRAIL kill: PPC-1 cancer cell killing with TRAIL present; PPC-1 cells + TRAIL, ATPLite viability luminescence; cell killing (% activity), % at 4 µM or 5 µM; actives 0.41% (n = 220,000);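 active = cell killing above 50% in the first pass at 4 µM, then a duplicate retest at 5 µM averaging 50% or more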;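 note: plate controls were cells with TRAIL plus DMSO for no effect and medium-only wells lacking cells for full effect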
PKD1 inh: blocks activity of human protein kinase D1; actives 0.056% (n = 200,000); PKD1 kinase fluorescence polarization assay; inhibition, % (test concentration not listed); in the data active = inhibition above about 50%
C8 TRAIL sens: caspase-8 TRAIL sensitization; actives 1% (n = 360,000); inhibition (viability loss, TRAIL sensitization), % at 10 µM; AID 624354; NB7+C8 cells + TRAIL, ATPlite viability luminescence;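 active = compounds causing at least 50% loss of cell viability in the single-dose screen, relative to plate controls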
Wee1 degr conf: confirmation of human Wee1 degradation inhibitors; shares compounds with Wee1 stabilizer; HeLa Luc-Wee1K328M degradation, luminescence; vehicle 0%, proteasome-blocked wells 100%; activation, % at 5 µM; actives 4% (n = 1,100); AID 1410; in the data active = activation above about 8.9%
* hit, by the source's call; · = not tested or not shown. Shown are actives, neighbours in structure and some others; about 2.2% of the full set was active somewhere.

SMILES	FLuc inhib CS	Wee1 stabilizer	FLuc act counter	PPC-1+TRAIL kill	PKD1 inh	C8 TRAIL sens	Wee1 degr conf
CCOC(=O)CC(NC(=O)Cn1nnc(-c2ccccc2C)n1)c1ccc(OC)cc1 (stereo not given)	-1.7	12.1*	1	13.8	1.7	·	2.4
CCC(=O)N1CCN(c2nc3ccc(Br)cc3s2)CC1	·	·	·	·	·	13.5	·
Cc1ccccc1C(=O)O/N=C(\N)c1ccc([N+](=O)[O-])cc1	·	·	·	·	·	-14.8	·
Cc1ccc(NC2=CC(=O)CC(c3ccc(Cl)cc3)C2)cc1 (stereo not given)	-0.7	14.8*	1	16.3	4.7	6.1	1.2
C[C@@H]1CN([C@@H](C)CO)C(=O)c2cc(NC(=O)C3CCCCC3)ccc2O[C@@H](C)CCCCO[C@@H]1CN(C)C(=O)CCCN(C)C	·	·	·	·	·	0.3	·
CCn1c(N2CCN(S(=O)(=O)c3ccc(F)cc3)CC2)nc2ccccc21	-3.2	2.5	1	17.2	0.7	1.4	·
CCc1ccccc1NC(=O)Cn1nnc(C(=O)NCc2cccc(OC)c2)c1N	·	·	·	·	·	14.0	·
COc1ccc2c(c1)c(=O)cc(-c1ccccc1)n2C	10.4	11.0*	0.9	22.6	-1.9	-6.2	2.7
COc1ccc(CCNC(=S)N2CCN(S(=O)(=O)c3ccc(C)cc3)CC2)cc1	·	·	·	·	·	-4.0	·
Cc1ccc(-c2nc(=S)c3c(n2Cc2ccco2)CC(C)(C)OC3)cc1	-2.5	12.7*	1	21.7	1.7	10.0	0.6
Cc1ccc(SCC(=O)Nc2ccc(N3CCN(C)CC3)c(F)c2)c(C)c1	19.5	5.1	0.8	26.1	12.3	21.0	·
COC(=O)c1ccc2nc(NC(=O)C3CC3)sc2c1	·	·	·	·	·	-4.8	·
Cc1ccc(NC(=O)C2CCCN2S(=O)(=O)c2ccc3c(c2)n(C)c(=O)c(=O)n3C)c(C)c1 (stereo not given)	·	-1.5	·	3.8	·	0.6	·
CC(C)=CCc1c(O)ccc2c1OC(c1ccc(O)c(O)c1)CC2=O (stereo not given)	-1.2	32.7*	1	8.2	5.0	9.4	1.9
CN(C1CCCCC1)S(=O)(=O)CCNC(=O)c1ccccc1	·	·	·	·	·	13.4	·
C[C@@H]1CC[C@@]2(O[C@@H](CCO)C[C@@H](O)[C@@H]2O)O1	·	·	·	·	·	-12.6	·
COc1ccccc1/C=N/Nc1cc(C)nc2ccc(C)cc12	·	·	·	·	·	2.4	·
CCOC(=O)C1=C(C)Nc2ccccc2N=C1NC(=O)C1CCN(C(=O)c2ccccc2C)CC1	·	·	·	·	·	-39.1	·
CC1(C)Cc2c(C#N)c(NCCO)nc(-c3ccco3)c2CO1	·	18.2*	·	19.5	·	-4.0	1.1
CCN=C(NCC)SC1CC(=O)N(c2ccc(OCC)cc2)C1=O (stereo not given)	-6.3	15.9*	1.1	1.7	-6.8	-1.8	6.5
COCCCNC(=O)Nc1ccc(Br)cc1Cl	-6.0	11.2*	1.1	6.9	-5.8	19.4	4.1
O=C(O)CCC(=O)N1CCN(c2ccc(C(=O)c3ccc(F)cc3)cc2)CC1	-5.8	1.5	1.1	35.9	-10.9	6.7	·
Cc1nnc(SCC(=O)Nc2nc(-c3ccc(F)cc3)cs2)[nH]c1=O	-2.4	-3.5	1	9.5	-5.9	-4.4	·
Cc1cc(C)n(-c2ccc(C(=O)Nc3cc(C(F)(F)F)ccc3N3CCOCC3)cc2)n1	-4.2	13.3*	1	23.8	-2.2	-0.9	0.1
Cc1ccc(/C=C/C(=O)Nc2ccc(Oc3ccccc3)cc2)o1	19.6	14.9*	0.8	-0.8	0.2	19.4	2.1
SMILES	FLuc inhib CS	Wee1 stabilizer	FLuc act counter	PPC-1+TRAIL kill	PKD1 inh	C8 TRAIL sens	Wee1 degr conf
C/C(=N\Nc1cc(C)nc(-c2ccccc2O)n1)c1ccccc1O	·	0.5	·	24.5	·	28.8	·
CN(C)c1ncnc2c1nnn2C1OC(CO)C(O)C1O (stereo not given)	·	·	·	·	·	47.6	·
COc1ccccc1OCC(=O)NNC(=O)C1CCN(c2ncnc3sc(C)c(C)c23)CC1	·	·	·	·	·	1.9	·
O=C1C=C(Nc2ccc(O)cc2)C(=O)c2ccccc21	·	-1.0	·	11.7	·	43.0	·
O=C1/C(=C\c2ccc(O)c(O)c2)C(c2ccccc2)=NN1c1ccccc1	-3.4	11.4*	1	-2.2	8.6	0.7	1.8
Cc1ccc(C(=O)CC(C(=O)O)P(=O)(c2ccccc2)c2ccccc2)cc1 (stereo not given)	-9.0	14.4*	1.1	19.5	-2.2	11.5	0.6
COc1cc(NC(=O)COC(=O)CNC(=O)c2ccc(Cl)cc2)c(C)cc1[N+](=O)[O-]	-8.1	11.9*	1.1	22.7	-7.1	-3.9	-0.8
Cc1nc(OCC(C)C)c2sc3nc4c(cc3c2n1)COC(C)(C)C4	·	2.8	·	11.9	·	24.0	·
CCn1c(N2CCN(S(=O)(=O)c3ccc(Cl)cc3)CC2)nc2ccccc21	2.7	25.6*	1	-5.1	-0.1	12.7	-0.2
CCCCCCc1cc2cc(C(=O)NC)c(=N)oc2cc1O	-3.5	1.0	1	19.8	0.8	6.4	·
COc1ccc(NC(=O)CN2CCN(CC(=O)Nc3ccc(F)cc3F)CC2)cc1	·	·	·	·	·	-7.1	·
CC(=O)Nc1ccc2nc3ccccc3nc2c1	·	23.7*	·	7.0	·	19.3	-0.5
COc1ccc(/C=N/Nc2ncc(-c3ccccc3)cn2)c(OC)c1	-4.0	0.3	1	8.0	-10.4	15.7	·
COC(=O)/C=c1/sc2nc3ccccc3n2c1=O	-2.1	3.5	1	-4.6	-15.0	0.6	·
O=C(CSc1nc2[nH]ncc2c(=O)n1-c1ccccc1)N1CCCCCC1	-1.1	11.5*	1	0.2	-1.2	·	1.8
C/C(=N\Nc1ccc(S(=O)(=O)Nc2ccc(Cl)cc2)cc1[N+](=O)[O-])c1ccc(N2CCOCC2)cc1	-2.6	11.9*	1	8.3	-8.3	-6.7	0.0
N#C/C(=C\c1cccnc1)c1ccccc1[N+](=O)[O-]	·	·	·	·	·	6.2	·
O=C(COC(=O)CC1CCCC1)Nc1ccc(Br)cc1F	·	·	·	·	·	-33.2	·
COc1ccc(S(=O)(=O)N2CCN(CC(=O)Nc3ccc(F)c(F)c3)CC2)cc1	-8.5	12.1*	1.1	9.5	4.8	-0.8	0.6
Cc1nc2c(C#N)cnn2c2c1CCN2CC1CCCO1 (stereo not given)	-3.4	-1.2	1	0.7	-10.1	-3.9	·
CCN(CC)c1ccc(C(=O)NNC(=O)CCNC(=O)c2ccccc2)cc1	·	·	·	·	·	10.8	·
COC(=O)C1CN(C(=O)COc2ccccc2)c2ccccc2O1 (stereo not given)	·	·	·	·	·	-9.9	·
